The source of these data is ChEMBL document CHEMBL2021897, “Synthesis and SAR of 1,3-thiazolyl thiophene and pyridine derivatives as potent, orally active and S1P₃-sparing S1P₁ agonists” (Bioorg Med Chem Lett, 2012).

Activity calls are given as the source filed them. No cut-off for these calls is given here. A value given as a limit tells only on which side of the number the result lay.

Sphingosine 1-phosphate receptor 3, sequence (Q99500 whole entry): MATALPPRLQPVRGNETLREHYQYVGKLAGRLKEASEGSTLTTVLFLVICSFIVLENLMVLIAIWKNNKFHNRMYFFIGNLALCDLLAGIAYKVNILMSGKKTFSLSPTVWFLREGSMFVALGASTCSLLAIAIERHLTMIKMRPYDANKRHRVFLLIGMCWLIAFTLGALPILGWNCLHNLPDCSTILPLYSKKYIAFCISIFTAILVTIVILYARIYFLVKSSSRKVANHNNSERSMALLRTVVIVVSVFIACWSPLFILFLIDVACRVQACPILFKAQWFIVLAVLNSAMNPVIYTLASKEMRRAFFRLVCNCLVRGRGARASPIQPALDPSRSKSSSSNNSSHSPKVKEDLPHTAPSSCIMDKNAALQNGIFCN
Sphingosine 1-phosphate receptor 1, sequence (P21453 whole entry): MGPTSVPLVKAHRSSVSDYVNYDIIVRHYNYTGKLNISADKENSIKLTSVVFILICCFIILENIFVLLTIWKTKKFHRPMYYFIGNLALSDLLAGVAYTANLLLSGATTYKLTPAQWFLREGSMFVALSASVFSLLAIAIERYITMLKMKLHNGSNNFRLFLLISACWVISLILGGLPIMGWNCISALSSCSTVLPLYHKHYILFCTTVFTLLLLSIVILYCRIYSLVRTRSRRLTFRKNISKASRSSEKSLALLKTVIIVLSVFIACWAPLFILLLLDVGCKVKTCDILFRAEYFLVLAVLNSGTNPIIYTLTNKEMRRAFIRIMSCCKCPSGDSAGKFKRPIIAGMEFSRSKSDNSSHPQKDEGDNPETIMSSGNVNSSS

The first experiment addresses T1, Peroxisome proliferator-activated receptor alpha (Homo sapiens) (UniProt Q07869).
T1 sequence (whole entry): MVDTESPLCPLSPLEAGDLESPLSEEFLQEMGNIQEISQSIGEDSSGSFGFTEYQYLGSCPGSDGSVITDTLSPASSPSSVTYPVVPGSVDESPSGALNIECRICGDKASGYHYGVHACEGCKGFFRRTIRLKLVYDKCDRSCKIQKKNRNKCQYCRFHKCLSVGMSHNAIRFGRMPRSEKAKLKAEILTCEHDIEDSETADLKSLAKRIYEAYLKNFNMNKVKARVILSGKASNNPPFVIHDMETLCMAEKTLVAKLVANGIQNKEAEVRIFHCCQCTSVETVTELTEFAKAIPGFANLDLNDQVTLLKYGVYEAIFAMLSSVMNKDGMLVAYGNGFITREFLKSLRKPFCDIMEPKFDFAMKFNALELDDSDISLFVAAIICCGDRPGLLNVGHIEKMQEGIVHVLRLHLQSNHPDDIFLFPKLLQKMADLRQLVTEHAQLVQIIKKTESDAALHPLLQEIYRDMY
In words: Agonist activity at PPARalpha. Format: functional.
Conditions: not given
For `O=C(O)c1ccc(Oc2ccccc2)cc1`, the result was Active.

The species named for the next experiment is Homo sapiens. Briefly: Selectivity ratio of EC50 for human S1P3 receptor to EC50 for human S1P1 receptor.
Conditions: not given
Take `CCc1cc(CN2CC(C(=O)O)C2)sc1-c1ncc(-c2ccc(Oc3ccccc3)cc2)s1`: the Ratio EC50 was > 4400.

Another experiment deals with Rattus norvegicus. Briefly: Immunosuppressive activity in LEW rat transplanted with spleen cells of WKAH rat assessed as inhibition of enlargement of draining popliteal lymph node at 1 mg/kg, po qd for 4 days. Format: functional.
Conditions: not given
The method in brief:
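Spleen cells from WKAH rats were injected into the footpads of LEW rats to induce draining popliteal lymph node enlargement. Dosing was oral, once daily for four days from the day of cell injection (day 0). Lymph node weight was measured on day 4. Values are the mean of five rats; ID50 is derived from at least three doses.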
With `CCc1cc(CN2CC(C(=O)O)C2)sc1-c1nnc(-c2ccc(Oc3ccccc3)cc2)s1`, the inhibition entry is “inactive”.

The experiment is the same for the next values; noted with them: 96 h.
Broadly, the inhibition in vivo is the percentage by which the read-out fell short of the control. For `CCc1cc(CN2CC(C(=O)O)C2)sc1-c1ncc(-c2ccc(Oc3ccccc3)cc2)s1`, the inhibition in vivo at 1 mg/kg was 42%.

The next experiment has as its target Sphingosine 1-phosphate receptor 3 (Homo sapiens, UniProt Q99500). In words: Agonist activity at human S1P3 receptor by [S35]GTPgammaS binding assay.
Conditions: not given
Format: functional. An outline of the steps:
(§1)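 GTPγS binding at human S1P1 and S1P3 receptors. EC50 is the mean of two experimental determinations.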
By EC50 is commonly meant the concentration that produces a half-maximal response. A higher EC50 goes with lower potency in that assay. With `CCc1cc(CN2CC(C(=O)O)C2)sc1-c1nnc(-c2ccc(Oc3ccccc3)cc2)s1`, the EC50 is > 20000 nM.
Still for that read-out and setting: next, `CCc1cc(CN2CC(C(=O)O)C2)sc1-c1ncc(-c2ccc(Oc3ccccc3)cc2)s1`: > 20000 nM.

Another experiment has as its target Sphingosine 1-phosphate receptor 1 (Homo sapiens, UniProt P21453). In words: Agonist activity at human S1P1 receptor by [S35]GTPgammaS binding assay. Format: functional.
Conditions: not given
An outline of the steps:
as §1
Consider `CCc1cc(CN2CC(C(=O)O)C2)sc1-c1nnc(-c2ccc(Oc3ccccc3)cc2)s1`, for which the EC50 stood at 25 nM.
Same read-out and setting: next, `CCc1cc(CN2CC(C(=O)O)C2)sc1-c1ncc(-c2ccc(Oc3ccccc3)cc2)s1`: 4.5 nM.
